Source: publication PMC10582670 (Clinical and Translational Science, 2023)
“And” between values parts separate entries of the source, which are not always exact repeats. Identical values can stand only once.

Tested on: healthy volunteers
Experiment: Safety and tolerability
Format: in vivo, human
Outline: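 Healthy volunteers aged 18–55 y, BMI 18–30 kg/m², randomised double-blind 8:2 to once-daily oral drug or placebo for up to 14 days, with follow-up visits on days 21 and 42. Treatment-emergent AEs coded with MedDRA 23.1 and graded with the WHO toxicity scale, alongside ECGs, laboratory tests and vital signs. The safety population was all subjects receiving at least one dose.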

## O=C(c1nc2n(n1)[C@H](c1ccccc1)C[C@@H]2F)C1CC1 [GDC‐8264]
MAD 50 mg q.d., n = 5
  No. of TEAEs: 10
  No. of deaths: 0 no. of subjects (%)
  No. of subjects with at least one Related TEAE: 3 (60.0) no. of subjects (%)
  No. of subjects with at least one Serious TEAE: 0 no. of subjects (%)
  No. of subjects with at least one TEAE: 3 (60.0) no. of subjects (%)
  No. of subjects withdrawn from study due to a TEAE: 0 no. of subjects (%)
  TEAE Abdominal pain: 0 no. of subjects (%)
  TEAE Back pain: 0 no. of subjects (%)
  TEAE Catheter site pain: 0 no. of subjects (%)
  TEAE Dermatitis contact: 0 no. of subjects (%)
  TEAE Diarrhea: 1 (20.0) no. of subjects (%)
  TEAE Dizziness: 0 no. of subjects (%)
  TEAE Dyspepsia: 1 (20.0) no. of subjects (%)
  TEAE Gastrointestinal sounds abnormal: 0 no. of subjects (%)
  TEAE Gingivitis: 0 no. of subjects (%)
  TEAE Headache: 0 no. of subjects (%)
  TEAE Medical device site dermatitis: 0 no. of subjects (%)
  TEAE Myalgia: 0 no. of subjects (%)
  TEAE Nausea: 0 no. of subjects (%)
  TEAE Presyncope: 0 no. of subjects (%)
  TEAE Somnolence: 0 no. of subjects (%)
MAD 100 mg q.d., n = 7
  No. of TEAEs: 32
  No. of deaths: 0 no. of subjects (%)
  No. of subjects with at least one Related TEAE: 5 (71.4) no. of subjects (%)
  No. of subjects with at least one Serious TEAE: 0 no. of subjects (%)
  No. of subjects with at least one TEAE: 7 (100) no. of subjects (%)
  No. of subjects withdrawn from study due to a TEAE: 0 no. of subjects (%)
  TEAE Abdominal pain: 2 (28.6) no. of subjects (%)
  TEAE Back pain: 0 no. of subjects (%)
  TEAE Catheter site pain: 2 (28.6) no. of subjects (%)
  TEAE Dermatitis contact: 1 (14.3) no. of subjects (%)
  TEAE Diarrhea: 2 (28.6) no. of subjects (%)
  TEAE Dizziness: 2 (28.6) no. of subjects (%)
  TEAE Dyspepsia: 0 no. of subjects (%)
  TEAE Gastrointestinal sounds abnormal: 1 (14.3) no. of subjects (%)
  TEAE Gingivitis: 2 (28.6) no. of subjects (%)
  TEAE Headache: 2 (28.6) no. of subjects (%)
  TEAE Medical device site dermatitis: 0 no. of subjects (%)
  TEAE Myalgia: 0 no. of subjects (%)
  TEAE Nausea: 1 (14.3) no. of subjects (%)
  TEAE Presyncope: 1 (14.3) no. of subjects (%)
  TEAE Somnolence: 3 (42.9) no. of subjects (%)
MAD All GDC-8264, n = 12
  No. of TEAEs: 42
  No. of deaths: 0 no. of subjects (%)
  No. of subjects with at least one Related TEAE: 8 (66.7) no. of subjects (%)
  No. of subjects with at least one Serious TEAE: 0 no. of subjects (%)
  No. of subjects with at least one TEAE: 10 no. of subjects (%) and 10 (83.3) no. of subjects (%)
  No. of subjects withdrawn from study due to a TEAE: 0 no. of subjects (%)
  TEAE Abdominal pain: 2 (16.7) no. of subjects (%)
  TEAE Back pain: 0 no. of subjects (%)
  TEAE Catheter site pain: 2 (16.7) no. of subjects (%)
  TEAE Dermatitis contact: 1 (8.3) no. of subjects (%)
  TEAE Diarrhea: 3 (25.0) no. of subjects (%)
  TEAE Dizziness: 2 (16.7) no. of subjects (%)
  TEAE Dyspepsia: 1 (8.3) no. of subjects (%)
  TEAE Gastrointestinal sounds abnormal: 1 (8.3) no. of subjects (%)
  TEAE Gingivitis: 2 (16.7) no. of subjects (%)
  TEAE Headache: 2 (16.7) no. of subjects (%)
  TEAE Medical device site dermatitis: 0 no. of subjects (%)
  TEAE Myalgia: 0 no. of subjects (%)
  TEAE Nausea: 1 (8.3) no. of subjects (%)
  TEAE Presyncope: 1 (8.3) no. of subjects (%)
  TEAE Somnolence: 3 (25.0) no. of subjects (%)
SAD (fasted) 5 mg, n = 6
  No. of TEAEs: 6
  No. of deaths: 0 no. of subjects (%)
  No. of subjects with at least one Related TEAE: 0 no. of subjects (%)
  No. of subjects with at least one Serious TEAE: 0 no. of subjects (%)
  No. of subjects with at least one TEAE: 5 (83.3) no. of subjects (%)
  No. of subjects withdrawn from study due to a TEAE: 0 no. of subjects (%)
  TEAE Abdominal pain: 1 (16.7) no. of subjects (%)
  TEAE Back pain: 0 no. of subjects (%)
  TEAE Catheter site pain: 1 (16.7) no. of subjects (%)
  TEAE Dermatitis contact: 1 (16.7) no. of subjects (%)
  TEAE Diarrhea: 0 no. of subjects (%)
  TEAE Dizziness: 0 no. of subjects (%)
  TEAE Dyspepsia: 1 (16.7) no. of subjects (%)
  TEAE Gastrointestinal sounds abnormal: 0 no. of subjects (%)
  TEAE Gingivitis: 0 no. of subjects (%)
  TEAE Headache: 1 (16.7) no. of subjects (%)
  TEAE Medical device site dermatitis: 0 no. of subjects (%)
  TEAE Myalgia: 0 no. of subjects (%)
  TEAE Nausea: 0 no. of subjects (%)
  TEAE Presyncope: 0 no. of subjects (%)
  TEAE Somnolence: 0 no. of subjects (%)
SAD (fasted) 25 mg, n = 6
  No. of TEAEs: 6
  No. of deaths: 0 no. of subjects (%)
  No. of subjects with at least one Related TEAE: 0 no. of subjects (%)
  No. of subjects with at least one Serious TEAE: 0 no. of subjects (%)
  No. of subjects with at least one TEAE: 4 (66.7) no. of subjects (%)
  No. of subjects withdrawn from study due to a TEAE: 0 no. of subjects (%)
  TEAE Abdominal pain: 1 (16.7) no. of subjects (%)
  TEAE Back pain: 0 no. of subjects (%)
  TEAE Catheter site pain: 0 no. of subjects (%)
  TEAE Dermatitis contact: 0 no. of subjects (%)
  TEAE Diarrhea: 0 no. of subjects (%)
  TEAE Dizziness: 0 no. of subjects (%)
  TEAE Dyspepsia: 0 no. of subjects (%)
  TEAE Gastrointestinal sounds abnormal: 0 no. of subjects (%)
  TEAE Gingivitis: 0 no. of subjects (%)
  TEAE Headache: 2 (33.3) no. of subjects (%)
  TEAE Medical device site dermatitis: 0 no. of subjects (%)
  TEAE Myalgia: 0 no. of subjects (%)
  TEAE Nausea: 0 no. of subjects (%)
  TEAE Presyncope: 1 (16.7) no. of subjects (%)
  TEAE Somnolence: 0 no. of subjects (%)
